# Reference: ChEMBL document CHEMBL4732169, “Design and synthesis of mycobacterial pks13 inhibitors: Conformationally rigid tetracyclic molecules” (Eur J Med Chem, 2021)
# Legend:
# [1] = test system: Staphylococcus aureus; test: Antibacterial activity against Staphylococcus aureus Newman assessed as inhibition of bacterial growth measured after 18 hrs by two fold serial dilution method; assay type: functional
# How it was run: (§1)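 Bacteria grown overnight at 37 °C in TSB without antibiotics. Compound in DMSO was serially diluted two-fold to final […] and mixed with an equal volume of bacteria. MIC was read after 18 h at 37 °C; three experiments per condition.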
# [2] = test system: Bacillus subtilis; test: Antibacterial activity against Bacillus subtilis168 assessed as inhibition of bacterial growth measured after 18 hrs by two fold serial dilution method; assay type: functional; details: subsp. subtilis str. 168; how it was run: as §1
# [3] = test system: Escherichia coli; test: Antibacterial activity against Escherichia coli AB1157 assessed as inhibition of bacterial growth measured after 18 hrs by two fold serial dilution method; assay type: functional; how it was run: as §1
# [4] = test system: Escherichia coli; test: Antibacterial activity against Escherichia coli DH5-alpha assessed as inhibition of bacterial growth measured after 18 hrs by two fold serial dilution method; assay type: functional; how it was run: as §1
# [5] = test system: Mycobacterium tuberculosis; test: Antitubercular activity against Mycobacterium tuberculosis H37Rv assessed as bacterial growth inhibition incubated for 4 days by MABA assay; assay type: functional; details: time 4 day
# [6] = test system: Mycobacterium tuberculosis; test: Inhibition of Mycobacterium tuberculosis Pks13-TE using 4-MUH as substrate by measuring fluorescence product for every 10 mins for 60 mins
# How it was run: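 Pks13-TE thioesterase activity measured with the fluorogenic substrate 4-methylumbelliferyl heptanoate at 20 µM final, in 0.1 M Tris-HCl pH 7.0. Compound was serially diluted from 20 µM down to about 0.0195 µM, or DMSO was added. Points were run in triplicate and averaged to build concentration-response curves for IC50.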
# [7] = test system: Vero; test: Cytotoxicity against African green monkey Vero cells incubated for 72 hrs in DEME medium; assay type: cell-based; details: Chlorocebus sabaeus
# [8] = Selective index, ratio of CC50 for African green monkey Vero cells to IC50 for Mycobacterium tuberculosis H37Rv
# How it was run: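 Vero (African green monkey kidney) cytotoxicity measured by alamar blue assay to give IC50. SI calculated as IC50(Vero)/MIC(H37Rv).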
# [9] = test system: Mycobacterium tuberculosis; test: Binding affinity to wild type Mycobacterium tuberculosis Pks13-TE expressed in Escherichia coli BL21(DE3)pLysS assessed as change in melting temperature at protein to compound molar ratio of 1:5 incubated for 30 mins by nanoDSF assay
# How it was run: (§2)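 Recombinant N-Mbp-His-tagged Pks13-TE domain of Mtb Pks13 (Rv3800c), expressed in E. coli BL21(DE3)pLysS after 0.5 mM IPTG induction and purified to >95%. Protein was incubated with compound (stock in DMSO) in 100 mM NaCl, 20 mM Tris-HCl pH 8.0 for 30 min, with a DMSO blank. nanoDSF ramp 30–90 °C at 2 °C/min, read as the F350/F330 ratio. Tm shift averaged from three measurements.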
# [10] = test system: Mycobacterium tuberculosis; test: Binding affinity to wild type Mycobacterium tuberculosis Pks13-TE expressed in Escherichia coli BL21(DE3)pLysS assessed as change in melting temperature at protein to compound molar ratio of 1:10 incubated for 30 mins by nanoDSF assay; how it was run: as §2
# [11] = test system: Mycobacterium tuberculosis; test: Antitubercular activity against drug susceptible Mycobacterium tuberculosis V4207 by MABA assay; assay type: functional
# How it was run: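 Microplate alamar blue assay (MABA) against each Mtb strain, either H37Rv or a clinical isolate (drug-susceptible, MDR or XDR). MIC taken as the lowest concentration giving at least 90% reduction of the bacterial growth signal. Each value is the average of three individual measurements.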
# [12] = test system: Mycobacterium tuberculosis; test: Potency index, ratio of MIC for TAM16 to MICfor test compound for antitubercular activity against Mycobacterium tuberculosis H37Rv assessed as bacterial growth inhibition incubated for 4 days by MABA assay; assay type: functional; details: time 4 day
smiles,measurement,setting,value
CN(C)[C@@H]1C(O)=C(C(N)=O)C(=O)[C@@]2(O)C(O)=C3C(=O)c4c(O)cccc4[C@@](C)(O)[C@H]3C[C@@H]12 [TETRACYCLINE],MIC,[1],0.2 µg/mL
same,MIC,[2],> 25 µg/mL
same,MIC,[3],1.56 µg/mL
same,MIC,[4],0.78 µg/mL
CCOC(=O)c1c(-c2ccccc2)oc2ccc(OC)c(C(=O)N3CCCCC3)c12,MIC=<90,[5],>64 µg/mL
CCNC(=O)c1c(-c2ccc(F)cc2)oc2ccc(O)c(CN3CCCCC3)c12,MIC=<90,[5],4 µg/mL
CCOC(=O)c1c(-c2ccccc2)oc2ccc(O)c(CN3CCCCC3)c12,MIC=<90,[5],2 µg/mL
same,INH,[6],4.6 µM
CCOC(=O)c1c(-c2ccccc2)oc2cc(C(=O)N3CCCCC3)c(OC)cc12,MIC=<90,[5],>64 µg/mL
O=c1[nH]c2cc(F)ccc2c2oc3ccc(O)c(CN4CCCCC4)c3c12,MIC=<90,[5],0.5 µg/mL
same,IC50,[7],16 µg/mL
same,Ratio CC50/IC50,[8],32
O=c1[nH]c2ccc(Cl)cc2c2oc3ccc(O)c(CN4CCCCC4)c3c12,MIC=<90,[5],1 µg/mL
O=c1[nH]c2ccccc2c2oc3ccc(O)c(CN4CCCCC4)c3c12,MIC=<90,[5],0.25 µg/mL
same,ΔTm,[9],9.6 °C
same,ΔTm,[10],10.2 °C
COc1cc2c(cc1C(=O)N1CCCCC1)oc1c3ccccc3oc(=O)c21,MIC=<90,[5],>64 µg/mL
CCOC(=O)c1c(-c2ccccc2)[nH]c2ccc(O)c(CN3CCCCC3)c12,MIC=<90,[5],>32 µg/mL
NC[C@H]1O[C@H](O[C@H]2[C@H](O)[C@@H](O[C@H]3O[C@H](CO)[C@@H](O)[C@H](N)[C@H]3O)[C@H](N)C[C@@H]2N)[C@H](O)[C@@H](O)[C@@H]1O [KANAMYCIN],MIC=<90,[11],2 µg/mL
same,MIC,[1],2.34 µg/mL
same,MIC,[2],9.39 µg/mL
same,MIC,[3],9.39 µg/mL
same,MIC,[4],2.34 µg/mL
O=c1oc2ccccc2c2oc3ccc(O)c(CN4CCCCC4)c3c12,MIC=<90,[5],0.125 µg/mL
NNC(=O)c1ccncc1 [ISONIAZID],MIC=<90,[11],0.04 µg/mL
O=c1[nH]c2ccc(O)cc2c2oc3ccc(O)c(CN4CCCCC4)c3c12,MIC=<90,[5],1 µg/mL
same,IC50,[7],16 µg/mL
same,Ratio CC50/IC50,[8],16
same,ΔTm,[9],7.4 °C
same,ΔTm,[10],8.5 °C
CN[C@H](CC(C)C)C(=O)N[C@H]1C(=O)N[C@@H](CC(N)=O)C(=O)N[C@H]2C(=O)N[C@H]3C(=O)N[C@H](C(=O)N[C@H](C(=O)O)c4cc(O)cc(O)c4-c4cc3ccc4O)[C@H](O)c3ccc(c(Cl)c3)Oc3cc2cc(c3O[C@@H]2O[C@H](CO)[C@@H](O)[C@H](O)[C@H]2O[C@H]2C[C@](C)(N)[C@H](O)[C@H](C)O2)Oc2ccc(cc2Cl)[C@H]1O [VANCOMYCIN],MIC,[1],0.39 µg/mL
same,MIC,[2],> 25 µg/mL
same,MIC,[3],> 25 µg/mL
same,MIC,[4],> 25 µg/mL
CO[C@H]1/C=C/O[C@@]2(C)Oc3c(C)c(O)c4c(O)c(c(/C=N/N5CCN(C)CC5)c(O)c4c3C2=O)NC(=O)/C(C)=C\C=C\[C@H](C)[C@H](O)[C@@H](C)[C@@H](O)[C@@H](C)[C@H](OC(C)=O)[C@@H]1C [RIFAMPIN],MIC=<90,[11],0.0625 µg/mL
O=c1[nH]c2cc(Br)ccc2c2oc3ccc(O)c(CN4CCCCC4)c3c12,MIC=<90,[5],0.5 µg/mL
same,IC50,[7],64 µg/mL
same,Ratio CC50/IC50,[8],128
O=c1[nH]c2cc(O)ccc2c2oc3ccc(O)c(CN4CCCCC4)c3c12,MIC=<90,[5],0.0313 µg/mL
same,MIC=<90,[11],0.0313 µg/mL
same,IC50,[7],4 µg/mL
same,Ratio CC50/IC50,[8],64
same,MIC,[1],> 25 µg/mL
same,MIC,[2],> 25 µg/mL
same,MIC,[3],> 25 µg/mL
same,MIC,[4],> 25 µg/mL
same,ΔTm,[9],7.5 °C
same,ΔTm,[10],9.4 °C
same,INH,[6],0.58 µM
CC1COc2c(N3CCN(C)CC3)c(F)cc3c(=O)c(C(=O)O)cn1c23 (stereo not drawn) [OFLOXACIN],MIC=<90,[11],0.5 µg/mL
O=c1oc2ccccc2c2[nH]c3ccc(O)c(CN4CCCCC4)c3c12,MIC=<90,[5],32 µg/mL
same,ΔTm,[9],0.8 °C
same,ΔTm,[10],3.1 °C
O=c1[nH]c2ccc(F)cc2c2oc3ccc(O)c(CN4CCCCC4)c3c12,MIC=<90,[5],1 µg/mL
same,IC50,[7],16 µg/mL
same,Ratio CC50/IC50,[8],16
O=c1oc2ccccc2c2oc3cc(Br)c(O)c(CN4CCCCC4)c3c12,MIC=<90,[5],>64 µg/mL
O=c1oc2cc(O)ccc2c2oc3ccc(O)c(CN4CCCCC4)c3c12,MIC=<90,[5],0.0039 µg/mL
same,Ratio,[12],8
CCNC(=O)c1c(-c2ccccc2)oc2ccc(O)c(CN3CCCCC3)c12,MIC=<90,[5],4 µg/mL
COc1ccc2oc3c4ccccc4oc(=O)c3c2c1C(=O)N1CCCCC1,MIC=<90,[5],>64 µg/mL
COc1ccc2c(c1)[nH]c(=O)c1c2oc2ccc(O)c(CN3CCCCC3)c21,MIC=<90,[5],0.25 µg/mL
same,IC50,[7],64 µg/mL
same,Ratio CC50/IC50,[8],256
same,ΔTm,[9],8.7 °C
same,ΔTm,[10],9 °C
COc1ccc2[nH]c(=O)c3c(oc4ccc(O)c(CN5CCCCC5)c43)c2c1,MIC=<90,[5],4 µg/mL
CCOC(=O)c1c(-c2ccccc2)oc2cc(Br)c(O)c(CN3CCCCC3)c12,MIC=<90,[5],32 µg/mL
CNC(=O)c1c(-c2ccc(O)cc2)oc2ccc(O)c(CN3CCCCC3)c12,MIC=<90,[5],0.0313 µg/mL
O=c1oc2ccccc2c2sc3ccc(O)c(CN4CCCCC4)c3c12,MIC=<90,[5],1 µg/mL
same,ΔTm,[9],7.9 °C
same,ΔTm,[10],9.1 °C
O=c1[nH]c2c(F)cccc2c2oc3ccc(O)c(CN4CCCCC4)c3c12,MIC=<90,[5],0.5 µg/mL
O=c1[nH]c2ccc(Br)cc2c2oc3ccc(O)c(CN4CCCCC4)c3c12,MIC=<90,[5],32 µg/mL
CCOC(=O)c1c(-c2ccccc2)sc2ccc(O)c(CN3CCCCC3)c12,MIC=<90,[5],16 µg/mL
same,ΔTm,[9],3.2 °C
same,ΔTm,[10],3.3 °C
O=c1[nH]c2cc(Cl)ccc2c2oc3ccc(O)c(CN4CCCCC4)c3c12,MIC=<90,[5],0.5 µg/mL
same,IC50,[7],32 µg/mL
same,Ratio CC50/IC50,[8],64
O=c1[nH]c2c(Cl)cccc2c2oc3ccc(O)c(CN4CCCCC4)c3c12,MIC=<90,[5],1 µg/mL
C[C@H]1COc2c(N3CCN(C)CC3)c(F)cc3c(=O)c(C(=O)O)cn1c23.C[C@H]1COc2c(N3CCN(C)CC3)c(F)cc3c(=O)c(C(=O)O)cn1c23.O [LEVOFLOXACIN],MIC=<90,[11],0.125 µg/mL
CCNC(=O)c1c(-c2ccc(OC)cc2)oc2ccc(O)c(CN3CCCCC3)c12,MIC=<90,[5],2 µg/mL
